According to the EternaBench riboswitch data:

Tested on: MS2 coat protein
Experiment: apparent Kd, MS2 coat protein; higher = weaker binding; RNA-MaP array; FMN 200 µM where present
How it was run: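 Designs were transcribed by stalled E. coli RNA polymerase on Illumina sequencing-chip clusters. They were titrated with SNAP-549-labelled MS2 coat protein from 0.7 or 1.5 nM, doubling to 3 µM, without and then with constant ligand. Buffer: 100 mM Tris-HCl pH 7.5, 80 mM KCl, 4 mM MgCl2, BSA, DTT, yeast tRNA, Tween-20. Green signal was normalised to red-channel RNA signal and control-cluster median Fmax. Apparent Kd is the median of filtered per-cluster binding-curve fits.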

[1] = designed as: OFF switch for flavin mononucleotide, no ligand
[2] = ligand present: flavin mononucleotide, designed as: OFF switch for flavin mononucleotide
[3] = designed as: ON switch for flavin mononucleotide, no ligand
[4] = ligand present: flavin mononucleotide, designed as: ON switch for flavin mononucleotide

GACAUUGACAAGAAGGCAAACAUGAGGAUCACCCAUGUUCUGCAUGUAUAUUGAGGAUAUUGCCAAUGCAUGUGGAUCACCCAA
apparent Kd [1]: 6.63 nM
apparent Kd [2]: 10.8 nM

GCAUGAUACUAGGAUAUCAGCAUACUUCAAUGUUGAGAAGGAGUAACAUGAGGAUCACCCAUGUAUCCAACAUG
apparent Kd [1]: 59.4 nM
apparent Kd [2]: 166 nM

UUAUUAUAUGUAGGAUAUGCAUAUUAUUAUUGUGCAGAAGGACAUGAGGAUCACCCAUGUAUAUUAUUAUUAUAUAUUAUAUAU
apparent Kd [1]: 30.9 nM
apparent Kd [2]: 49.7 nM

GGCAAUAUGUAGGAUAUCGUAUCGGAAACGAUACGAGAAGGGCAAACAUGAGGAUCACCCAUGUUCUUCAAGCC
apparent Kd [1]: 13 nM
apparent Kd [2]: 16.6 nM

UAAGUUUUGGUAGGAUAUACUUUAAAUUUCUCUAUCCAUACAUGAGGAUCACCCAUGUUUACAUUGUAGAAGGACCUUUAUGUU
apparent Kd [1]: 36.8 nM
apparent Kd [2]: 34 nM

AAGAAGUGAGGAUAUGGCCGGGUCCCUGGGUUUGGACCCGGCCAGAAGGCACAUGAGGAUCACCCAUGUAAGAA
apparent Kd [1]: 24 nM
apparent Kd [2]: 46.3 nM

CGCUGUCAUGCAGGAUAUGCAUUGGAUUACAAUGCAGAAGGGCGAUUACAUGAGGAUCACCCAUGUGUAGACAGUGAACAAGAG
apparent Kd [3]: 124 nM
apparent Kd [4]: 11.4 nM

GGAUUACAUGAGGAUCACCCAUGUGAGGAUAUCGAUGUCCUGUAAUUCGUGCGGGACUCGAGAAGGCACUUGGA
apparent Kd [1]: 51.3 nM
apparent Kd [2]: 168 nM

AAAAAAAAGGGUGAGGAUAUCGAAAAAAAAACAUGAGGAUCACCCAUGUGAAAAAAAAAAAAAUGCGAGAAGGCACUAAAAAAAAA
apparent Kd [3]: 151 nM
apparent Kd [4]: 45.6 nM

UUCCUACAUGAGGAUCACCCAUGUCAGGAUAUCUCCUCACUGCGCUUGCGCAGUGAAUAGAGAAGGGACAGGCU
apparent Kd [1]: 14.9 nM
apparent Kd [2]: 19.3 nM

AGUCAUACAGGAUAUACAUGAGGAUCACCCAUGUAAAUCCUAAAAAGAAAAACCUCUUGUAGAAGGGUAUGACA
apparent Kd [1]: 14.3 nM
apparent Kd [2]: 16.3 nM

GGUUUUGUGUAAGGAUAUGCAUCACUGAGAAAUUUAGUGAGGAAGAUCACAUGAGGAUCACCCAUGUAGAAGGUACACAUGUGG
apparent Kd [1]: 57.9 nM
apparent Kd [2]: 89.2 nM

AUAAAACAUGAGGAUCACCCAUGUCAACAAAGUCGAGGAUAUGGGCAAAUAAAAUAAGAACCAGAAGGCGAAUAUU
apparent Kd [3]: 223 nM
apparent Kd [4]: 48 nM

CCAUGUUAGCAGGAUAUGCAAUAAAUCUUUUAAGCAGAAGGGCUUACAUGAGGAUCACCCAUGUAUAAUUUCAA
apparent Kd [1]: 50.3 nM
apparent Kd [2]: 116 nM

AUAAUGCGAGGAUAUACAUGAGGAUCACCCAUGUAAUUCCAUCGGAGAGCCACAUUUCGUAGAAGGUGCAUUUA
apparent Kd [1]: 15.4 nM
apparent Kd [2]: 15.4 nM

ACAUGAGGAUCACCCAUGUUGCGAGUAGAAGGCUAUAAGAAACGGGAUGAAGAAAUCCACGCAAUAGAGGAUAUACGAAUUGGA
apparent Kd [3]: 12.1 nM
apparent Kd [4]: 7.78 nM

AUCGUGCAGCUUUGCUGUACGAGUACAUGAGGAUCACCCAUGUAGGAUAUGGUACGCUUUGCGUGCUAGAAGGAUAUGCGAUUG
apparent Kd [1]: 43.8 nM
apparent Kd [2]: 46.1 nM

ACAUGAGGAUCACCCAUGUGGAGUGAAGAAGGUGGUUACUUAAGACUCUCCCAUGUACUUAGGACUGAGGAUAUUCUAAUAUUU
apparent Kd [3]: 82.3 nM
apparent Kd [4]: 45.9 nM

UUAUUAUAUGUAGGAUAUGCAUAUAAUUAUUGUGCAGAAGGACAUGAGGAUCACCCAUGUAUAUUAUUAUUAUAUAUUAUAUAU
apparent Kd [1]: 24.9 nM
apparent Kd [2]: 14.3 nM

UAUAUAUAGUAAGGAUAUGUAUUUAGUUUAUAAACAGAAGGUACUGACAUGAGGAUCACCCAUGUUUUAGUGUGGGCAUGUAGA
apparent Kd [1]: 87.7 nM
apparent Kd [2]: 127 nM

AAUAUUUUUUGAGGAUAUUCAUACACUGUAUACGGAGAAGGCAAACAAUCAUGAGGACAUGAGGAUCACCCAUGUUGUGACCAU
apparent Kd [3]: 20.1 nM
apparent Kd [4]: 12.8 nM

CUACUUAGCCAGAAGGCAAGAGGUACAUGAGGAUCACCCAUGUAGUGAUUGAGGAUAUGGCAAGGUUCUAUGGUGCGUCUAGCC
apparent Kd [3]: 7.53 nM
apparent Kd [4]: 5.12 nM

GGAGCCCAGUCAGGAUAUGUAACGCUAAGGCUGUUACAUGAGGAUCACCCAUGUUUCACCGUGAAACAGAAGGGACAAUUGGCG
apparent Kd [3]: 500 nM
apparent Kd [4]: 147 nM
